In ChEMBL document CHEMBL1142516, “Design, synthesis, and structure-affinity relationships of novel series of sialosides as CD22-specific inhibitors” (J Med Chem, 2008):
pIC50: −log10 of the molar value.

Experiments:
[1] = Binding affinity to biotinylated mouse CD22-human IgG1 chimeric protein expressed in mouse J558LST6 cells by flow cytometry; type: cell-based
In short: (§1)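 IC50 from inhibition of CD22-Fc binding to alpha2,6-sialic acid on ST6GalI-transfected J558L mouse myeloma cells (J558LST6), incubated with CD22-Fc plus varied sialoside concentrations. Detection with Alexa Fluor 647-streptavidin, 30 min on ice, then flow cytometry. % binding = (A−B)/(C−B)×100 using MFI: A, sialoside sample; B, parent J558L; C, untreated J558LST6. IC50 taken as 50% binding inhibition; means of ≥3 independent determinations.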

B-cell receptor CD22 = molecular target: T1, B-cell receptor CD22 (Homo sapiens, UniProt P20273); test: Binding affinity to biotinylated human CD22-human IgG1 chimeric protein expressed in mouse J558LST6 cells by flow cytometry; type: cell-based; in short: as §1
T1 sequence (P20273 whole entry): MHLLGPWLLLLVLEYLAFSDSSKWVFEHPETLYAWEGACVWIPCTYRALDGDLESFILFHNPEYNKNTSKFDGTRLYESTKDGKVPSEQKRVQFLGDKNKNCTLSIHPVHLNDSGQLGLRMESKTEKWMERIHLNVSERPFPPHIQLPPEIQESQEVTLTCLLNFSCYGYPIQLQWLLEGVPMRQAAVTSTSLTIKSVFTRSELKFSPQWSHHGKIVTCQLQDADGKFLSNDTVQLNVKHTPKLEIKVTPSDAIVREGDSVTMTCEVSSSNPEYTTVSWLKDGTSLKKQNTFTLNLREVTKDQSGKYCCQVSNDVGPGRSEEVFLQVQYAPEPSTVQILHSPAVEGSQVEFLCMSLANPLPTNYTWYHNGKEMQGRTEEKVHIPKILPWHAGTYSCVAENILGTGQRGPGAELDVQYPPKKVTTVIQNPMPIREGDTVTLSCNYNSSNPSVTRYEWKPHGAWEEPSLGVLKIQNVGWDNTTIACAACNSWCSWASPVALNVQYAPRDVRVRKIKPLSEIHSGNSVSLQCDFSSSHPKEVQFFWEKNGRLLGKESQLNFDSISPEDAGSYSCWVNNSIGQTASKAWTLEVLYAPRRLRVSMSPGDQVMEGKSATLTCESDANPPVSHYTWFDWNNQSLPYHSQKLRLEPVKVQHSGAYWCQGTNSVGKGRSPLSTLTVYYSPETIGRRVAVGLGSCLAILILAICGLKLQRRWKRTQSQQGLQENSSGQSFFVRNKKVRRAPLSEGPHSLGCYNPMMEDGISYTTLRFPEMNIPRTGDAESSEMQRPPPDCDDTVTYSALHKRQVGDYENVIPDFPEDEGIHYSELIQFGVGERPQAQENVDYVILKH

pIC50 [1] | pIC50 (B-cell receptor CD22) | Structure (SMILES)
5.02 | 4.42 | COc1ccc(O[C@@H]2O[C@H](CO[C@]3(C(=O)O)C[C@H](O)[C@@H](NC(=O)CO)[C@H]([C@H](O)[C@H](O)CNCC4CCCCC4)O3)[C@H](O)[C@H](O)[C@H]2O)cc1
4.59 | 3.91 | COc1ccc(O[C@@H]2O[C@H](CO[C@]3(C(=O)O)C[C@H](O)[C@@H](NC(=O)CO)[C@H]([C@H](O)[C@H](O)CNCc4ccccc4)O3)[C@H](O)[C@H](O)[C@H]2O)cc1
5.54 | 5.37 | COc1ccc(O[C@@H]2O[C@H](CO[C@]3(C(=O)O)C[C@H](O)[C@@H](NC(=O)CO)[C@H]([C@H](O)[C@H](O)CNC(=O)Cc4ccc(-c5cccc(O)c5)cc4)O3)[C@H](O)[C@H](O)[C@H]2O)cc1
4.18 | 4.68 | COc1ccc(O[C@@H]2O[C@H](CO[C@]3(C(=O)O)C[C@H](O)[C@@H](NC(=O)CO)[C@H]([C@H](O)[C@H](O)CNC(=O)CCCc4ccc5ccc6cccc7ccc4c5c67)O3)[C@H](O)[C@H](O)[C@H]2O)cc1
5.39 | 5.21 | COc1ccc(O[C@@H]2O[C@H](CO[C@]3(C(=O)O)C[C@H](O)[C@@H](NC(=O)CO)[C@H]([C@H](O)[C@H](O)CNCCCCc4ccc(-c5ccccc5)cc4)O3)[C@H](O)[C@H](O)[C@H]2O)cc1
4.11 | 4.61 | COc1ccc(O[C@@H]2O[C@H](CO[C@]3(C(=O)O)C[C@H](O)[C@@H](NC(=O)CO)[C@H]([C@H](O)[C@H](O)CNCc4cc(OC)cc(OC)c4)O3)[C@H](O)[C@H](O)[C@H]2O)cc1
4.32 | 4.35 | COc1ccc(O[C@@H]2O[C@H](CO[C@]3(C(=O)O)C[C@H](O)[C@@H](NC(=O)CO)[C@H]([C@H](O)[C@H](O)CNCc4ccc(-c5ccc(C(F)(F)F)cc5)cc4)O3)[C@H](O)[C@H](O)[C@H]2O)cc1
5.21 | 5.43 | COc1ccc(O[C@@H]2O[C@H](CO[C@]3(C(=O)O)C[C@H](O)[C@@H](NC(=O)CO)[C@H]([C@H](O)[C@H](O)CNC(=O)Cc4ccc(-c5ccccc5)cc4)O3)[C@H](O)[C@H](O)[C@H]2O)cc1
4.05 | 4.39 | CCCCCC(=O)NC[C@@H](O)[C@@H](O)[C@@H]1O[C@@](OC[C@H]2O[C@@H](Oc3ccc(OC)cc3)[C@H](O)[C@@H](O)[C@H]2O)(C(=O)O)C[C@H](O)[C@H]1NC(=O)CO
4.95 | 5.26 | COc1ccc(O[C@@H]2O[C@H](CO[C@]3(C(=O)O)C[C@H](O)[C@@H](NC(=O)CO)[C@H]([C@H](O)[C@H](O)CNCCc4ccc(-c5ccccc5)cc4)O3)[C@H](O)[C@H](O)[C@H]2O)cc1
3.79 | 3.94 | COc1ccc(O[C@@H]2O[C@H](CO[C@]3(C(=O)O)C[C@H](O)[C@@H](NC(=O)CO)[C@H]([C@H](O)[C@H](O)CNC(=O)c4cc(Cl)ccc4O)O3)[C@H](O)[C@H](O)[C@H]2O)cc1
4.57 | 5.01 | COc1ccc(O[C@@H]2O[C@H](CO[C@]3(C(=O)O)C[C@H](O)[C@@H](NC(=O)CO)[C@H]([C@H](O)[C@H](O)CNCc4ccc(-c5ccc(C)cc5)cc4)O3)[C@H](O)[C@H](O)[C@H]2O)cc1
4.05 | 5.59 | COc1ccc(O[C@@H]2O[C@H](CO[C@]3(C(=O)O)C[C@H](O)[C@@H](NC(=O)CO)[C@H]([C@H](O)[C@H](O)CNC(=O)c4ccc5ccccc5c4)O3)[C@H](O)[C@H](O)[C@H]2O)cc1
4.63 | 4.14 | COc1ccc(O[C@@H]2O[C@H](CO[C@]3(C(=O)O)C[C@H](O)[C@@H](NC(=O)CO)[C@H]([C@H](O)[C@H](O)CNC(=O)c4ccc(-c5ccc(C(=O)O)cc5)cc4)O3)[C@H](O)[C@H](O)[C@H]2O)cc1
4.18 | 4.80 | COc1ccc(O[C@@H]2O[C@H](CO[C@]3(C(=O)O)C[C@H](O)[C@@H](NC(=O)CO)[C@H]([C@H](O)[C@H](O)CNC(=O)C4CCCCC4)O3)[C@H](O)[C@H](O)[C@H]2O)cc1
3.86 | 5.12 | COc1ccc(O[C@@H]2O[C@H](CO[C@]3(C(=O)O)C[C@H](O)[C@@H](NC(=O)CO)[C@H]([C@H](O)[C@H](O)CNC(=O)CCc4ccc(O)cc4)O3)[C@H](O)[C@H](O)[C@H]2O)cc1

pIC50 [1] | pIC50 (B-cell receptor CD22) | Structure (SMILES)
4.49 | 5.13 | COc1ccc(O[C@@H]2O[C@H](CO[C@]3(C(=O)O)C[C@H](O)[C@@H](NC(=O)CO)[C@H]([C@H](O)[C@H](O)CNCc4ccc(-c5cccc(C(=O)O)c5)cc4)O3)[C@H](O)[C@H](O)[C@H]2O)cc1
5.77 | 6.05 | COc1ccc(O[C@@H]2O[C@H](CO[C@]3(C(=O)O)C[C@H](O)[C@@H](NC(=O)CO)[C@H]([C@H](O)[C@H](O)CNC(=O)Cc4ccc(-c5ccc(O)cc5)cc4)O3)[C@H](O)[C@H](O)[C@H]2O)cc1
4.49 | 3.88 | COc1ccc(O[C@@H]2O[C@H](CO[C@]3(C(=O)O)C[C@H](O)[C@@H](NC(=O)CO)[C@H]([C@H](O)[C@H](O)CNC(=O)c4cccnc4)O3)[C@H](O)[C@H](O)[C@H]2O)cc1
4.61 | 6.00 | COc1ccc(O[C@@H]2O[C@H](CO[C@]3(C(=O)O)C[C@H](O)[C@@H](NC(=O)CO)[C@H]([C@H](O)[C@H](O)CNC(=O)Cc4ccc5ccccc5c4)O3)[C@H](O)[C@H](O)[C@H]2O)cc1
5.19 | 6.62 | COc1ccc(O[C@@H]2O[C@H](CO[C@]3(C(=O)O)C[C@H](O)[C@@H](NC(=O)CO)[C@H]([C@H](O)[C@H](O)CNCc4ccc(-c5ccc(O)cc5)cc4)O3)[C@H](O)[C@H](O)[C@H]2O)cc1
3.86 | 3.72 | COc1ccc(O[C@@H]2O[C@H](CO[C@]3(C(=O)O)C[C@H](O)[C@@H](NC(=O)CO)[C@H]([C@H](O)[C@H](O)CNC(=O)c4ccccc4O)O3)[C@H](O)[C@H](O)[C@H]2O)cc1
4.28 | 5.96 | COc1ccc(O[C@@H]2O[C@H](CO[C@]3(C(=O)O)C[C@H](O)[C@@H](NC(=O)CO)[C@H]([C@H](O)[C@H](O)CNC(=O)c4ccc(-c5ccccc5)cc4)O3)[C@H](O)[C@H](O)[C@H]2O)cc1
4.52 | 5.75 | COc1ccc(O[C@@H]2O[C@H](CO[C@]3(C(=O)O)C[C@H](O)[C@@H](NC(=O)CO)[C@H]([C@H](O)[C@H](O)CNCc4ccc(-c5ccc(OC)cc5)cc4)O3)[C@H](O)[C@H](O)[C@H]2O)cc1
5.00 | 4.37 | COc1ccc(O[C@@H]2O[C@H](CO[C@]3(C(=O)O)C[C@H](O)[C@@H](NC(=O)CO)[C@H]([C@H](O)[C@H](O)CNCc4ccc(-c5ccc(C(=O)O)cc5)cc4)O3)[C@H](O)[C@H](O)[C@H]2O)cc1
4.78 | 5.76 | COc1ccc(O[C@@H]2O[C@H](CO[C@]3(C(=O)O)C[C@H](O)[C@@H](NC(=O)CO)[C@H]([C@H](O)[C@H](O)CNCc4ccc(-c5cccc(O)c5)cc4)O3)[C@H](O)[C@H](O)[C@H]2O)cc1
3.78 | 4.98 | COc1ccc(O[C@@H]2O[C@H](CO[C@]3(C(=O)O)C[C@H](O)[C@@H](NC(=O)CO)[C@H]([C@H](O)[C@H](O)CNC(=O)CCc4ccccc4)O3)[C@H](O)[C@H](O)[C@H]2O)cc1
4.78 | 5.15 | COc1ccc(O[C@@H]2O[C@H](CO[C@]3(C(=O)O)C[C@H](O)[C@@H](NC(=O)CO)[C@H]([C@H](O)[C@H](O)CNC(=O)c4ccc(-c5cccc(C(=O)O)c5)cc4)O3)[C@H](O)[C@H](O)[C@H]2O)cc1
4.79 | 6.33 | COc1ccc(O[C@@H]2O[C@H](CO[C@]3(C(=O)O)C[C@H](O)[C@@H](NC(=O)CO)[C@H]([C@H](O)[C@H](O)CNCc4ccc(-c5ccccc5)cc4)O3)[C@H](O)[C@H](O)[C@H]2O)cc1
5.06 | 6.40 | COc1ccc(O[C@@H]2O[C@H](CO[C@]3(C(=O)O)C[C@H](O)[C@@H](NC(=O)CO)[C@H]([C@H](O)[C@H](O)CNC(=O)c4ccc(-c5ccc(O)cc5)cc4)O3)[C@H](O)[C@H](O)[C@H]2O)cc1
4.20 | 5.05 | COc1ccc(O[C@@H]2O[C@H](CO[C@]3(C(=O)O)C[C@H](O)[C@@H](NC(=O)CO)[C@H]([C@H](O)[C@H](O)CNC(=O)C(c4ccccc4)c4ccccc4)O3)[C@H](O)[C@H](O)[C@H]2O)cc1
4.90 | 6.64 | COc1ccc(O[C@@H]2O[C@H](CO[C@]3(C(=O)O)C[C@H](O)[C@@H](NC(=O)CO)[C@H]([C@H](O)[C@H](O)CNCc4ccc(-c5ccccc5O)cc4)O3)[C@H](O)[C@H](O)[C@H]2O)cc1
